Assay results taken from ChEMBL document CHEMBL3588757, “Structure-based design, synthesis and biological testing of piperazine-linked bis-epipodophyllotoxin etoposide analogs” (Bioorg Med Chem, 2015).

Tests used:
Assay type in all cases: functional
OVCAR-4 = experiment: Cytotoxicity against human OVCAR4 cells assessed as cell growth at 0.5 uM by SRB assay; conditions: read-out: Activity
UACC-62 [1] = experiment: Cytotoxicity against human UACC62 cells assessed as cell growth at 5 uM by SRB assay; conditions: read-out: Activity
HCC 2998 = experiment: Cytotoxicity against human HCC2998 cells assessed as cell growth at 0.5 uM by SRB assay; conditions: read-out: Activity
Method in brief: (§1)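 Measured in the NCI-60 human tumour cell line panel using five-dose testing. Growth was recorded at each dose for each cell line, and a GI50 was derived for each line.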

HOP-92 = experiment: Cytotoxicity against human HOP92 cells assessed as cell growth at 0.5 uM by SRB assay; conditions: read-out: Activity; method in brief: as §1
T47D = experiment: Cytotoxicity against human T47D cells by SRB assay
Method in brief: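 NCI-60 panel screen; 5-dose testing giving GI50 per cell line, plus a single 10 µM one-dose test. Method details not given beyond the NCI screen.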

SNB-19 = experiment: Cytotoxicity against human SNB19 cells assessed as cell growth at 50 uM by SRB assay; conditions: read-out: Activity
MDA-MB-468 [2] = experiment: Cytotoxicity against human MDA-MB-468 cells assessed as cell growth at 0.5 uM by SRB assay; conditions: read-out: Activity
SK-OV-3 = experiment: Cytotoxicity against human SKOV3 cells assessed as cell growth at 0.005 uM by SRB assay; conditions: read-out: Activity
SR [3] = experiment: Cytotoxicity against human SR cells assessed as cell growth at 5 uM by SRB assay; conditions: read-out: Activity
SR [4] = experiment: Cytotoxicity against human SR cells assessed as cell growth at 0.005 uM by SRB assay; conditions: read-out: Activity
DU-145 [5] = experiment: Cytotoxicity against human DU145 cells by SRB assay; method in brief: as §1
PC-3 [6] = experiment: Cytotoxicity against human PC3 cells assessed as cell growth at 0.5 uM by SRB assay; conditions: read-out: Activity
MDA-MB-435 = experiment: Cytotoxicity against human MDA-MB-435 cells assessed as cell growth at 0.005 uM by SRB assay; conditions: read-out: Activity
NCI-H522 = experiment: Cytotoxicity against human NCI-H522 cells assessed as cell growth at 0.005 uM by SRB assay; conditions: read-out: Activity
RXF 393 [7] = experiment: Cytotoxicity against human RXF393 cells assessed as cell growth at 0.005 uM by SRB assay; conditions: read-out: Activity
SNB-75 [8] = experiment: Cytotoxicity against human SNB75 cells assessed as cell growth at 0.05 uM by SRB assay; conditions: read-out: Activity
MDA-MB-231 = experiment: Cytotoxicity against human MDA-MB-231/ATCC cells assessed as cell growth at 0.005 uM by SRB assay; conditions: read-out: Activity
RXF 393 [9] = experiment: Cytotoxicity against human RXF393 cells assessed as cell growth at 0.5 uM by SRB assay; conditions: read-out: Activity
DU-145 [10] = experiment: Cytotoxicity against human DU145 cells assessed as cell growth at 50 uM by SRB assay; conditions: read-out: Activity; method in brief: as §1
HOP-62 = experiment: Cytotoxicity against human HOP62 cells assessed as cell growth at 5 uM by SRB assay; conditions: read-out: Activity; method in brief: as §1
SR [11] = experiment: Cytotoxicity against human SR cells assessed as cell growth at 0.05 uM by SRB assay; conditions: read-out: Activity
MDA-MB-468 [12] = experiment: Cytotoxicity against human MDA-MB-468 cells assessed as cell growth at 0.005 uM by SRB assay; conditions: read-out: Activity
HCT-15 [13] = experiment: Cytotoxicity against human HCT15 cells by SRB assay; method in brief: as §1
TK-10 = experiment: Cytotoxicity against human TK10 cells assessed as cell growth at 5 uM by SRB assay; conditions: read-out: Activity
HCT-116 = experiment: Cytotoxicity against human HCT116 cells assessed as cell growth at 5 uM by SRB assay; conditions: read-out: Activity; method in brief: as §1
HL-60(TB) [14] = experiment: Cytotoxicity against human HL-60(TB) cells assessed as cell growth at 5 uM by SRB assay; conditions: read-out: Activity; method in brief: as §1
SK-MEL-5 = experiment: Cytotoxicity against human SK-MEL-5 cells assessed as cell growth at 5 uM by SRB assay; conditions: read-out: Activity
PC-3 [15] = experiment: Cytotoxicity against human PC3 cells assessed as cell growth at 0.05 uM by SRB assay; conditions: read-out: Activity
ACHN = experiment: Cytotoxicity against human ACHN cells assessed as cell growth at 50 uM by SRB assay; conditions: read-out: Activity
786-0 = experiment: Cytotoxicity against human 786-0 cells assessed as cell growth at 0.5 uM by SRB assay; conditions: read-out: Activity
BT-549 = experiment: Cytotoxicity against human BT549 cells assessed as cell growth at 0.005 uM by SRB assay; conditions: read-out: Activity
A549 = experiment: Cytotoxicity against human A549/ATCC cells assessed as cell growth at 0.05 uM by SRB assay; conditions: read-out: Activity
SF-295 = experiment: Cytotoxicity against human SF295 cells assessed as cell growth at 0.05 uM by SRB assay; conditions: read-out: Activity
A498 = experiment: Cytotoxicity against human A498 cells assessed as cell growth at 5 uM by SRB assay; conditions: read-out: Activity
UACC-62 [16] = experiment: Cytotoxicity against human UACC62 cells assessed as cell growth at 50 uM by SRB assay; conditions: read-out: Activity
HL-60(TB) [17] = experiment: Cytotoxicity against human HL-60(TB) cells by SRB assay; method in brief: as §1
UO-31 = experiment: Cytotoxicity against human UO31 cells assessed as cell growth at 0.05 uM by SRB assay; conditions: read-out: Activity
U-251 = experiment: Cytotoxicity against human U251 cells assessed as cell growth at 0.05 uM by SRB assay; conditions: read-out: Activity
LOX IMVI [18] = experiment: Cytotoxicity against human LOXIMVI cells assessed as cell growth at 5 uM by SRB assay; conditions: read-out: Activity
HCT-15 [19] = experiment: Cytotoxicity against human HCT15 cells assessed as cell growth at 5 uM by SRB assay; conditions: read-out: Activity; method in brief: as §1
IGROV-1 = experiment: Cytotoxicity against human IGROV1 cells assessed as cell growth at 5 uM by SRB assay; conditions: read-out: Activity
CCRF-CEM = experiment: Cytotoxicity against human CCRF-CEM cells by SRB assay
SNB-75 [20] = experiment: Cytotoxicity against human SNB75 cells assessed as cell growth at 5 uM by SRB assay; conditions: read-out: Activity
LOX IMVI [21] = experiment: Cytotoxicity against human LOXIMVI cells assessed as cell growth at 0.05 uM by SRB assay; conditions: read-out: Activity
NCI-H460 = experiment: Cytotoxicity against human NCI-H460 cells assessed as cell growth at 5 uM by SRB assay; conditions: read-out: Activity
[22] = read-out: LC50 (the source's name)
[23] = read-out: pLC50 (the source's name) (converted)

SMILES: COc1cc([C@@H]2c3cc4c(cc3[C@@H](NC(=O)CN3CCN(CCCCCCCCCCN5CCN(CC(=O)N[C@@H]6c7cc8c(cc7[C@@H](c7cc(OC)c(O)c(OC)c7)[C@H]7C(=O)OC[C@@H]76)OCO8)CC5)CC3)[C@H]3COC(=O)[C@H]23)OCO4)cc(OC)c1O
- growth at 0.5 µM (OVCAR-4): 77%
- growth at 5 µM (UACC-62 [1]): 65%
- growth at 0.5 µM (HCC 2998): 61%
- growth at 0.5 µM (HOP-92): 21%
- GI50 (T47D; read-out: GI50): 0.463 µM
- CC50 (T47D; [22]): > 50 µM
- TGI (T47D; read-out: TGI): 9.74 µM
- GI50 (T47D; read-out: pGI50 (converted)): 0.468 µM
- CC50 (T47D; [23]): > 50.1 µM
- TGI (T47D; read-out: pTGI (converted)): 9.77 µM
- growth at 50 µM (SNB-19): -92%
- growth at 0.5 µM (MDA-MB-468 [2]): 73%
- growth at 0.005 µM (SK-OV-3): 98%
- growth at 5 µM (SR [3]): -26%
- growth at 0.005 µM (SR [4]): 98%
- GI50 (DU-145 [5]; read-out: GI50): 0.153 µM
- CC50 (DU-145 [5]; [22]): 14.6 µM
- TGI (DU-145 [5]; read-out: TGI): 2.89 µM
- GI50 (DU-145 [5]; read-out: pGI50 (converted)): 0.151 µM
- CC50 (DU-145 [5]; [23]): 14.5 µM
- TGI (DU-145 [5]; read-out: pTGI (converted)): 2.88 µM
- growth at 0.5 µM (PC-3 [6]): 61%
- growth at 0.005 µM (MDA-MB-435): 96%
- growth at 0.005 µM (NCI-H522): 97%
- growth at 0.005 µM (RXF 393 [7]): 88%
- growth at 0.05 µM (SNB-75 [8]): 82%
- growth at 0.005 µM (MDA-MB-231): 98%
- growth at 0.5 µM (RXF 393 [9]): 71%
- growth at 50 µM (DU-145 [10]): -100%
- growth at 5 µM (HOP-62): -73%
- growth at 0.05 µM (SR [11]): 85%
- growth at 0.005 µM (MDA-MB-468 [12]): 95%
- GI50 (HCT-15 [13]; read-out: GI50): 0.359 µM
- CC50 (HCT-15 [13]; [22]): 3.39 µM
- TGI (HCT-15 [13]; read-out: TGI): 1.24 µM
- GI50 (HCT-15 [13]; read-out: pGI50 (converted)): 0.363 µM
- CC50 (HCT-15 [13]; [23]): 3.39 µM
- TGI (HCT-15 [13]; read-out: pTGI (converted)): 1.23 µM
- growth at 5 µM (TK-10): -4%
- growth at 5 µM (HCT-116): -15%
- growth at 5 µM (HL-60(TB) [14]): -44%
- growth at 5 µM (SK-MEL-5): 52%
- growth at 0.05 µM (PC-3 [15]): 89%
- growth at 50 µM (ACHN): -87%
- growth at 0.5 µM (786-0): 26%
- growth at 0.005 µM (BT-549): 94%
- growth at 0.05 µM (A549): 29%
- growth at 0.05 µM (SF-295): 88%
- growth at 5 µM (A498): -9%
- growth at 50 µM (UACC-62 [16]): -30%
- GI50 (HL-60(TB) [17]; read-out: GI50): 0.113 µM
- CC50 (HL-60(TB) [17]; [22]): > 50 µM
- TGI (HL-60(TB) [17]; read-out: TGI): 0.901 µM
- GI50 (HL-60(TB) [17]; read-out: pGI50 (converted)): 0.112 µM
- CC50 (HL-60(TB) [17]; [23]): > 50.1 µM
- TGI (HL-60(TB) [17]; read-out: pTGI (converted)): 0.891 µM
- growth at 0.05 µM (UO-31): 85%
- growth at 0.05 µM (U-251): 69%
- growth at 5 µM (LOX IMVI [18]): -80%
- growth at 5 µM (HCT-15 [19]): -69%
- growth at 5 µM (IGROV-1): 9%
- GI50 (CCRF-CEM; read-out: GI50): 0.0809 µM
- CC50 (CCRF-CEM; [22]): > 50 µM
- GI50 (CCRF-CEM; read-out: pGI50 (converted)): 0.0813 µM
- CC50 (CCRF-CEM; [23]): > 50.1 µM
- growth at 5 µM (SNB-75 [20]): -12%
- growth at 0.05 µM (LOX IMVI [21]): 56%
- growth at 5 µM (NCI-H460): 33%
